Common to all, as to type: functional
Experiment [1] deals with Staphylococcus aureus. The experiment in a line: Antibacterial activity against Staphylococcus aureus NCIB 8588 after 24 hrs by agar well diffusion method. In short, it runs like this:
(§1)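 Agar well diffusion. Clinical isolates were first checked for viability, then grown in nutrient broth for 8 h at 37 °C. About 0.2 ml of broth culture was mixed into 18 ml molten diagnostic sensitivity test agar cooled to 45 °C and poured into plates. Compounds in DMSO went into bored wells, with streptomycin as reference. Plates stood 1 h for diffusion, then were incubated upright at 37 °C for 24 h. Clear inhibition zones were read in mm.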

In experiment [2] the test system is Escherichia coli. In words: Antibacterial activity against Escherichia coli NCIB 86 after 24 hrs by agar well diffusion method. Put shortly: as §1
On the technique in general: A growth-free zone around the sample is the usual read-out of agar diffusion tests.

For a further experiment, the system named is Pseudomonas fluorescens. In words: Antibacterial activity against Pseudomonas fluorescens NCIB 3756 after 24 hrs by agar well diffusion method. In short, it runs like this: as §1
For experiment [3], the system named is Klebsiella pneumoniae. The experiment in a line: Antibacterial activity against Klebsiella pneumoniae NCIB 418 after 24 hrs by agar well diffusion method. In short, it runs like this:
as §1

The test system of experiment [4] is Bacillus subtilis. The experiment in a line: Antibacterial activity against Bacillus subtilis NCIB 3610 after 24 hrs by agar well diffusion method. In short, it runs like this: as §1
For experiment [5], the system named is Bacillus cereus. The experiment in a line: Antibacterial activity against Bacillus cereus NCIB 6349 after 24 hrs by agar well diffusion method. In short, it runs like this:
as §1

Experiment [6] concerns Shigella dysenteriae. In words: Antibacterial activity against Shigella dysenteriae after 24 hrs by agar well diffusion method.
Another experiment concerns Pseudomonas aeruginosa. The experiment in a line: Antibacterial activity against Pseudomonas aeruginosa NCIB 950 after 24 hrs by agar well diffusion method. In short, it runs like this:
as §1

Another experiment relates to Candida albicans. In words: Antifungal activity against Candida albicans after 3 days by agar well diffusion method.
The subject of experiment [7] is Bacillus anthracis. In words: Antibacterial activity against Bacillus anthracis after 72 hrs.
The test system of experiment [8] is Geobacillus stearothermophilus. In words: Antibacterial activity against Bacillus stearothermophilus NCIB 8222 after 72 hrs. As to conditions: NCIB 8222, 72 h. Put shortly:
(§2)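 MIC by the Russell and Furr method, run on selected Gram-positive and Gram-negative strains. Once the agar had set and its surface had dried, nutrient agar plates were streaked with overnight broth cultures. They were incubated at 37 °C for up to 72 h and scored for presence or absence of growth.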

Experiment [9] deals with Bacillus subtilis. The experiment in a line: Antibacterial activity against Bacillus subtilis NCIB 3610 after 72 hrs. To be noted: NCIB 3610, 72 h. In short, it runs like this: as §2
Experiment [10] has as its system Bacillus cereus. In words: Antibacterial activity against Bacillus cereus NCIB 6349 after 72 hrs. To be noted: NCIB 6349, 72 h. In short, it runs like this: as §2
In experiment [11] the test system is Staphylococcus aureus. In words: Antibacterial activity against Staphylococcus aureus NCIB 8588 after 72 hrs. To be noted: NCIB 8588, 72 h. In short, it runs like this:
as §2

The subject of experiment [12] is Escherichia coli. In words: Antibacterial activity against Escherichia coli NCIB 86 after 72 hrs. To be noted: NCIB 86, 72 h. Put shortly:
as §2

Experiment [13] has as its system Klebsiella pneumoniae. In words: Antibacterial activity against Klebsiella pneumoniae NCIB 418 after 72 hrs. As to conditions: NCIB 418, 72 h. In short, it runs like this: as §2
The subject of experiment [14] is Shigella dysenteriae. The experiment in a line: Antibacterial activity against Shigella dysenteriae after 72 hrs. In short, it runs like this:
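MIC by agar dilution: compound-containing nutrient agar was set and surface-dried, then streaked with overnight broth culture of the clinical isolate. Incubated at 37 °C for up to 72 h and scored for presence or absence of growth. Streptomycin was the reference.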

The subject of experiment [15] is Bacillus anthracis. In words: Antibacterial activity against Bacillus anthracis after 24 hrs by agar well diffusion method.
The subject of experiment [16] is Geobacillus stearothermophilus. The experiment in a line: Antibacterial activity against Bacillus stearothermophilus NCIB 8222 after 24 hrs by agar well diffusion method. In short, it runs like this: as §1

Values after ≈ are worked out from the molar mass of the structure shown. Active and inactive are the calls of the source. The rule behind the calls is not given here.

Usually MIC stands for the lowest concentration found to suppress growth. Regarding `Cc1ccc2c(c1)/C(=N/Nc1nc3ccccc3[nH]c1=O)C(=O)N2`, the “inhibition zone (IZ)” value in the experiment on Staphylococcus aureus [1] came to 19 mm; in the experiment with Escherichia coli [2], 14 mm; with Pseudomonas fluorescens it was 0 mm; in the experiment on Klebsiella pneumoniae [3], 17 mm; in the experiment on Bacillus subtilis [4] it was 15 mm; in the experiment on Bacillus cereus [5], 10 mm. The “inhibition zone (IZ)” value with Shigella dysenteriae [6] came to 14 mm; in the experiment with Pseudomonas aeruginosa, 0 mm; with Candida albicans it was 30 mm; in the experiment on Bacillus anthracis [15] it was 0 mm; in experiment [16], 13 mm. Further, in the experiment with Bacillus anthracis [7], the MIC result was “inactive”. The MIC was 62.5 mg/L (≈ 196 µM) in [8]; 31.3 mg/L (≈ 98 µM) against Bacillus subtilis [9]; 62.5 mg/L (≈ 196 µM) with Bacillus cereus [10]; 15.6 mg/L (≈ 48.9 µM) in the experiment with Staphylococcus aureus [11]; 31.3 mg/L (≈ 98 µM) against Escherichia coli [12]; 15.6 mg/L (≈ 48.9 µM) against Klebsiella pneumoniae [13]. This compound came in with a minimum inhibitory concentration (MIC) with Shigella dysenteriae [14] of 31.3 mg/L (≈ 98 µM).
With `CC1CCCC/C1=N\Nc1nc2ccccc2[nH]c1=O` (stereo not drawn), the “inhibition zone (IZ)” value in the experiment with Staphylococcus aureus [1] is reported as 19 mm; in the experiment with Escherichia coli [2] it was 12 mm; with Pseudomonas fluorescens, 13 mm; with Klebsiella pneumoniae [3], 15 mm; in the experiment with Bacillus subtilis [4] it was 12 mm; with Bacillus cereus [5], 13 mm. Also, the “inhibition zone (IZ)” value in the experiment on Shigella dysenteriae [6] is 0 mm; with Pseudomonas aeruginosa, 0 mm; in the experiment on Candida albicans it was 14 mm; in the experiment on Bacillus anthracis [15], 16 mm; in experiment [16] it was 25 mm. Besides, the MIC was determined as 15.6 mg/L (≈ 57.7 µM) against Bacillus anthracis [7]; 7.8 mg/L (≈ 28.9 µM) in experiment [8]; 62.5 mg/L (≈ 231 µM) in the experiment with Bacillus subtilis [9]; 15.6 mg/L (≈ 57.7 µM) with Bacillus cereus [10]; 7.8 mg/L (≈ 28.9 µM) against Staphylococcus aureus [11]; 31.3 mg/L (≈ 116 µM) in the experiment on Escherichia coli [12]. Besides, the MIC in the experiment with Klebsiella pneumoniae [13] is 7.8 mg/L (≈ 28.9 µM). For the same compound, the MIC result in the experiment with Shigella dysenteriae [14] was “inactive”.

The record behind these values is ChEMBL document CHEMBL1157693, “Microwave assisted synthesis and antimicrobial activity of 2-quinoxalinone-3-hydrazone derivatives” (2010).
